Tests used:
[1] = Drug level in Sprague-Dawley rat brain at 30 mg/kg, po measured 2 hrs post dose by LC-MS/MS analysis; format: ADME, organism-based; details: read-out: Drug uptake
In short: (§1)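 Drug-naive Sprague−Dawley rats (n = 4−5/group) were dosed orally once in 5% Solutol plus 20% Captisol in 25 mM PBS, pH 2, and euthanized 2 h later by CO₂. CSF was drawn from the cisterna magna. Drug was measured in CSF, brain and plasma; data as mean ± SEM.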

[2] = Drug level in Sprague-Dawley rat plasma at 30 mg/kg, po measured 2 hrs post dose by LC-MS/MS analysis; format: ADME, organism-based; in short: as §1
[3] = tested on: Rattus norvegicus; experiment: In vivo inhibition of glycine transporter-1 in Sprague-Dawley rat assessed as CSF glycine level at 1 mg/kg, po qd for 5 days measured 2 hrs post last dose by LC-MS/MS analysis relative to control; format: functional; set-up: scale not given: the % may be the effect or the level left
In short: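 Drug-naive Sprague-Dawley rats, n = 5 per group, dosed orally once daily for 5 days with vehicle or 1.6, 4.8 or 16.1 μmol/kg. Vehicle was 5% Solutol / 20% Captisol in 25 mM PBS, pH 2. Killed 2 h or 48 h after the last dose. CSF glycine was expressed as % of vehicle control (vehicle 2 h post last dose), mean ± SEM. Two-way ANOVA with Tukey test.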

[4] = Drug level in Sprague-Dawley rat plasma at 1 mg/kg, po qd for 5 days measured 2 hrs post last dose by LC-MS/MS analysis; format: ADME, organism-based
In short: (§2)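 Drug-naive Sprague−Dawley rats (n = 5/group) were dosed orally once daily for 5 days in 5% Solutol plus 20% Captisol in 25 mM PBS, pH 2, and sacrificed 2 h after the last dose. Drug was measured in CSF, brain and plasma; mean ± SEM.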

[5] = Drug level in Sprague-Dawley rat plasma at 10 mg/kg, po qd for 5 days measured 2 hrs post last dose by LC-MS/MS analysis; format: ADME, organism-based; in short: as §2
[6] = Intrinsic clearance in cynomolgus monkey; format: ADME, Macaca fascicularis
[7] = Intrinsic clearance in human; format: ADME
[8] = molecular target: Cytochrome P450 3A4 (Homo sapiens, UniProt P08684); experiment: Inhibition of CYP3A4 (unknown origin); format: ADME
Sequence of Cytochrome P450 3A4 (P08684 whole entry): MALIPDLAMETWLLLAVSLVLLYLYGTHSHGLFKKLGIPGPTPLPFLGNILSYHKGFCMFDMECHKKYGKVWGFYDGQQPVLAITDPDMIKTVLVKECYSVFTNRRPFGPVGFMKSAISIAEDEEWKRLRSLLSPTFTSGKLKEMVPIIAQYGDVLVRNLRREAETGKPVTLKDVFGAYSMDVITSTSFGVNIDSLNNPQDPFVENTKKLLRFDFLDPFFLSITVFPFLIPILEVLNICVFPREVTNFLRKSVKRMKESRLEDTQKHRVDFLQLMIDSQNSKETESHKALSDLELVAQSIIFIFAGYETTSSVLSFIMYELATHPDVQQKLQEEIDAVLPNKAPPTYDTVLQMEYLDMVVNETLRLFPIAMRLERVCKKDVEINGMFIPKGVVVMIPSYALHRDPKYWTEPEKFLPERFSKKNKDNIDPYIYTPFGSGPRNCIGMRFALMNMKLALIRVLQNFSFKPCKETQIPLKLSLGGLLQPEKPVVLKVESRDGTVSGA

[9] = molecular target: Cytochrome P450 2C19 (Homo sapiens, UniProt P33261); experiment: Inhibition of CYP2C19 (unknown origin); format: ADME
Sequence of Cytochrome P450 2C19 (P33261 whole entry): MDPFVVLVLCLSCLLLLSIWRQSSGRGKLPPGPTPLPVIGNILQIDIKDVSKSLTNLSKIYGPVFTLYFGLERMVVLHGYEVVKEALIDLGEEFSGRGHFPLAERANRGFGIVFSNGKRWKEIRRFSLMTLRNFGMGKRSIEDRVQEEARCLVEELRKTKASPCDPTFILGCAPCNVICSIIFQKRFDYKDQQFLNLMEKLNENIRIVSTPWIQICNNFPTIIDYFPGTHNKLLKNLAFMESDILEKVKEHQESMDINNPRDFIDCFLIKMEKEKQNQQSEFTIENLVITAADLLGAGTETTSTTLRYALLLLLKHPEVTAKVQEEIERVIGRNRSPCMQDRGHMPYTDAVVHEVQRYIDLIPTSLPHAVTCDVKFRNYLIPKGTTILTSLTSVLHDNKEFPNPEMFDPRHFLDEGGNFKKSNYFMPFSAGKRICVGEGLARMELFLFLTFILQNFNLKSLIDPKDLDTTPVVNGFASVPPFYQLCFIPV

[10] = Apparent permeability from basolateral to apical side in human Caco2 cells; format: ADME, cell-based; details: Caco-2
In short: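 Caco-2 monolayer permeability measured in both the A-to-B and B-to-A directions and reported as P_app (×10⁻⁶ cm/s).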

[11] = Cmax in Sprague-Dawley rat plasma at 10 mg/kg, po administered as single dose by LC-MS/MS analysis; format: ADME, organism-based; set-up: dose 10 mg/kg, route oral
In short: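 Single-dose PK in drug-naive adult male Sprague−Dawley rats, n = 3 per group: 3.1 μmol/kg IV in 5% DMSO/10% Solutol in saline (5 mL/kg), or 15.7 μmol/kg PO in 5% Solutol/10% Captisol in 25 mM PBS, pH adjusted to 2 with HCl. Plasma parameters reported as mean ± SD.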

[12] = AUClast in cynomolgus monkey plasma at 1 mg/kg, iv or 5 mg/kg, po measured up to 12 or 24 hrs post dose by LC-MS/MS analysis; format: ADME, organism-based, Macaca fascicularis
In short: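 Single-dose PK in female cynomolgus monkeys, n = 3 per group: 1.5 μmol/kg IV in 5% DMSO/10% Solutol in saline, pH 6.5 (2 mL/kg), or 7.8 μmol/kg PO in 5% Solutol in 20% Captisol, 25 mM PBS, pH 2 (5 mL/kg). Plasma parameters reported as mean ± SD.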

[13] = Drug level in po dosed Sprague-Dawley rat plasma measured 2 hrs post dose by LC-MS/MS analysis; format: ADME, organism-based; details: in vivo
[14] = Ratio of drug level in Sprague-Dawley rat brain to plasma at 3 to 10 mg/kg, po measured 2 hrs post dose by LC-MS/MS analysis; format: ADME, organism-based; details: read-out: BPR
In short: (§3)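 Drug-naive male Sprague–Dawley rats (n = 4–5/group) were dosed orally in 5% Solutol/10% Captisol in 25 mM PBS, pH 2, and euthanized by CO2 2 h post-dose. CSF (50–100 μL) was taken from the cisterna magna, and brain and plasma were collected; drug was measured in each matrix. Quantitation limit 1.0 ng/mL.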

[15] = Ratio of drug level in CSF to unbound plasma concentration in Sprague-Dawley rat at 3 to 10 mg/kg, po measured 2 hrs post dose by LC-MS/MS analysis; format: ADME, organism-based; details: in vivo; in short: as §3
[16] = Drug level in cynomolgus monkey plasma at 3 mg/kg, po measured at 2 hrs post dose by LC-MS/MS analysis; format: ADME, organism-based, Macaca fascicularis
[17] = Drug level in cynomolgus monkey plasma at 3 mg/kg, po measured at 3 hrs post dose by LC-MS/MS analysis; format: ADME, organism-based, Macaca fascicularis
[18] = Drug level in cynomolgus monkey plasma at 3 mg/kg, po measured at 12 hrs post dose by LC-MS/MS analysis; format: ADME, organism-based, Macaca fascicularis
[19] = Drug level in cynomolgus monkey plasma at 10 mg/kg, po measured at 1 hr post dose by LC-MS/MS analysis; format: ADME, organism-based, Macaca fascicularis
In short: (§4)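 Cynomolgus monkeys (n = 3/group) fitted with subcutaneous CSF ports were dosed orally at 0.4−15.7 μmol/kg in 5% Solutol plus 20% Captisol in 25 mM PBS, pH 2. CSF (about 0.30 mL) and blood were sampled predose and at 0.5, 1, 2, 3, 4, 8, 12 and 24 h. Quantitation limit 1.0 ng/mL; mean ± SD.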

[20] = Drug level in cynomolgus monkey CSF at 10 mg/kg, po measured at 2 hrs post dose by LC-MS/MS analysis; format: ADME, organism-based, Macaca fascicularis, Cerebrospinal fluid; details: read-out: Drug uptake; in short: as §4
[21] = Drug level in cynomolgus monkey CSF at 10 mg/kg, po measured at 4 hrs post dose by LC-MS/MS analysis; format: ADME, organism-based, Macaca fascicularis, Cerebrospinal fluid; details: read-out: Drug uptake; in short: as §4
[22] = Toxicity in cynomolgus monkey assessed as gross behavioral abnormality at 0.3 to 10 mg/kg, po measured up to 24 hrs post dose; format: organism-based, Macaca fascicularis; details: in vivo
In short: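 Cynomolgus monkeys (n = 3/group) received an oral dose of 0.4, 1.5, 4.7 or 15.7 μmol/kg in 5% Solutol/20% Captisol in 25 mM PBS, pH 2. CSF was drawn via subcutaneous ports and blood sampled predose and at 0.5–24 h.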

[23] = Protein binding in monkey plasma; details: cynomolgus monkey, read-out: PPB (converted)

Structure (SMILES): Cl.Cn1cc(S(=O)(=O)N2CCN(C3(CNC(=O)c4ccc(C(F)(F)F)cc4Cl)CCC(F)(F)CC3)CC2)nn1
- concentration at 2 h [1]: 66.8 nM
- concentration at 2 h [2]: 490 nM
- Activity [3]: 188%
- concentration at 2 h [4]: 38.2 nM
- concentration at 2 h [5]: 237 nM

Structure (SMILES): CC(NC(=O)c1ccc(C(F)(F)F)cc1Cl)C1(N2CCN(S(=O)(=O)c3cn(C)nn3)CC2)CCC(F)(F)CC1.Cl (single isomer, unassigned; (+))
- CL [6]: 12 microL/ml/min
- CL [7]: 4 microL/ml/min
- IC50 [8]: > 7.2 µM
- IC50 [9]: > 7.2 µM
- Papp B→A [10]: 47.4 ×10⁻⁶ cm/s
- Cmax [11]: 352 ng/mL
- AUC(0-t) at 24 h [12]: 690 ng·h/mL
- Drug uptake [13]: Dose-dependent effect
- Kp at 2 h [14]: 0.1 to 0.2
- Ratio [15]: > 0.1
- concentration at 2 h [16]: 3.6 ng/mL
- concentration at 3 h [17]: 5.7 ng/mL
- concentration at 12 h [18]: < 1 ng/mL
- concentration at 1 h [19]: 203 ng/mL
- concentration at 2 h [20]: 11.3 ng/mL
- concentration at 4 h [21]: 8.4 ng/mL
- Activity [22]: Non-Toxic
- fraction unbound [23]: 0.19
